Calb FLC = affects C. albicans growth with fluconazole; C. albicans CaCi-2 (fluconazole-resistant clinical isolate) + fluconazole, Alamar Blue growth, 48 h; 0.57% of 300,000 active; growth inhibition, % (concentration not given with the values);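 active = growth inhibition above about 58% in most replicates, limit read from the data, passing the limit was not always enough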;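 also: all wells also contain fluconazole at 8 µg/ml as a sub-toxic cotreatment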
ASAP1 GAP inh = blocks human ASAP1-stimulated Arf1 GTP hydrolysis. Q9ULH1. GDP FP detection. inhibition, % at 16.5 µM. 0.19% of 360,000 active. AID 624377; in the data active = inhibition above about 25%
PHOSPHO1 block = inhibitors of human PHOSPHO1 phosphatase; 1.1% of 290,000 active; Q8TCT1; recombinant PHOSPHO1, absorbance phosphatase assay; inhibition, % at 13.3 µM; in the data active = inhibition above about 60%
Target sequence (Q8TCT1 whole entry, looked up): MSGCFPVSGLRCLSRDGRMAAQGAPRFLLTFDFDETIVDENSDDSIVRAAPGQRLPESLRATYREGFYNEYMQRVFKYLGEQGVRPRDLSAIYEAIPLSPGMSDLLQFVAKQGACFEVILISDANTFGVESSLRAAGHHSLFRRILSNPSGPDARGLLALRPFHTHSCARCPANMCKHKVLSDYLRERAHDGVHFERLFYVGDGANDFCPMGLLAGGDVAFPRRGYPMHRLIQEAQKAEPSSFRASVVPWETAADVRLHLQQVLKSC
IMP-1 inh-1 = inhibitors of Pseudomonas aeruginosa IMP-1 metallo-beta-lactamase. purified IMP-1, nitrocefin hydrolysis, epi-absorbance fluorescence. inhibition, % at 5.6 µM. 0.45% of 290,000 active. AID 1556;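 active = inhibition above the mean plus 3 SD of all compounds in the same screening run, cut at about 4.5% in these data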
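Assay system: purified IMP-1; Quantity: IMP-1 0.2 nM before substrate addition; Medium: HEPES buffer pH 7.1 with ZnSO4 and Brij 35; Incubation: 15 min enzyme–compound preincubation, then 25 min nitrocefin reaction, 25 °C; Signal: fluorescence quenching readout, ex 480/em 530 nm; Controls: DMSO with and without IMP-1; Repeats: singlicate testing.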
ARFGAP1 inhibitor = inhibits rat ARF GTPase activating protein 1; Arfgap1-stimulated ARF1 GTP hydrolysis, GDP FP detection; inhibition, % at 16.5 µM; 0.26% of 360,000 active; AID 651572;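 active = inhibition above a per-plate limit, mean inhibition of low control wells plus 3 SD, cut at about 25% in these data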
Target sequence (Q62848 1-136 limits assumed): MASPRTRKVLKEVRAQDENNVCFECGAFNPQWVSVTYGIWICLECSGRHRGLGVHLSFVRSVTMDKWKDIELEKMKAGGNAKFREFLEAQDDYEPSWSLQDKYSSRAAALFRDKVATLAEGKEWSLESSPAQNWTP
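System: truncated rat Arfgap1 GAP domain / Medium: HEPES-based buffer, pH 7.5 / Also added: N-terminally truncated human ARF1-GTP substrate / Incubation: enzyme reaction 120 min at 25 °C after 20 min preincubation / Measured by: FP of antibody-bound GDP Alexa 633 tracer, ex 620/em 688 nm / Replicates: singlicate, each compound tested once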
VIM-2 inhibitor = inhibitors of Pseudomonas aeruginosa VIM-2 metallo-beta-lactamase. purified VIM-2, nitrocefin hydrolysis, epi-absorbance fluorescence. inhibition, % at 5.6 µM. 0.89% of 290,000 active;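 active = inhibition above the mean of all tested compounds plus 3 SD, cutoff set per screening run, cut at about 7.5% in these data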;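 also: red hydrolysis product quenches plate fluorescence so inhibitors raise well fluorescence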
IMP-1 inh-2 = blocks IMP-1 metallo-beta-lactamase in VIM-2 selectivity screen | shares compounds with VIM-2 inhibitor | purified IMP-1, nitrocefin hydrolysis, epi-absorbance fluorescence | inhibition, % at 5.6 µM | 1,300 tested, under 10 active | AID 1856; call rule not given here
VIM-2 FRET inh = inhibits VIM-2 in FRET assay to exclude epi-absorbance artifacts. shares compounds with VIM-2 inhibitor. purified VIM-2, CCF2 FRET substrate hydrolysis. inhibition, % at 5.6 µM. 23% of 1,300 active;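 active = inhibition above the mean of all tested compounds plus 3 SD, cut at about 19% in these data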
TEM-1 inh = blocks E. coli TEM-1 beta-lactamase in VIM-2 selectivity screen. shares compounds with VIM-2 inhibitor. inhibition, % at 5.6 µM. 3% of 1,300 active. Purified TEM-1, nitrocefin hydrolysis, epi-absorbance fluorescence;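 active = inhibition above that campaign's mean inhibition plus 3 SD, cut at about 0.46% in these data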
VIM-2 confirm 2 = confirmation of P. aeruginosa VIM-2 metallo-beta-lactamase inhibitors; shares compounds with VIM-2 inhibitor; purified VIM-2, nitrocefin hydrolysis, epi-absorbance; inhibition, % at 5.6 µM; 96% of 1,300 active; AID 2187;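 active = inhibition of the VIM-2 beta-lactamase enzyme above about 11% from the earlier first-round screen, limit read from the data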
Of the large screens only hits and unclear results are named; the others gave an inactive call (follow-up assays come after a bar, where shown). Sampled rows, rich in hits. Any-hit rate of the full collection: about 2.6%.

O=C(COc1cc2oc(=O)c3c(c2cc1Cl)CCC3)NCCCN1CCCC1=O	VIM-2 inhibitor 17.6 | IMP-1 inh-2 inactive | VIM-2 FRET inh inactive | TEM-1 inh inactive | VIM-2 confirm 2 32.0
CCOc1cc(/C=N/n2cnnc2)ccc1OC(=O)c1cccc([N+](=O)[O-])c1	VIM-2 inhibitor 12.6 | IMP-1 inh-2 inactive | VIM-2 FRET inh inactive | TEM-1 inh inactive | VIM-2 confirm 2 14.4
CCc1cc(=O)oc2cc(C)cc(OCC(=O)NC3CCN(Cc4ccccc4)CC3)c12	VIM-2 inhibitor 12.8 | IMP-1 inh-2 inactive | VIM-2 FRET inh inactive | TEM-1 inh inactive | VIM-2 confirm 2 23.6
CCCCCCn1cc(CN2CC(N3CCN(C4CCN(C)CC4)CC3)CS2(=O)=O)nn1 (configuration not stated)	none (no result: Calb FLC, PHOSPHO1 block, IMP-1 inh-1, VIM-2 inhibitor)
COc1ccc(CCC(=O)Nc2nccs2)cc1OC	none
CCc1nc2ccc(C(=O)N(C)Cc3ccccc3)cn2c1N(C)Cc1ccc(OC)cc1	none (no result: Calb FLC, PHOSPHO1 block, IMP-1 inh-1, VIM-2 inhibitor)
COc1ccc(C2C(C(=O)c3cccs3)=C(O)C(=O)N2c2nnc(C)s2)cc1OC (configuration not stated)	VIM-2 inhibitor 27 (no result: ASAP1 GAP inh, ARFGAP1 inhibitor) | IMP-1 inh-2 inactive | VIM-2 FRET inh inactive | TEM-1 inh 5.5 | VIM-2 confirm 2 8.8
Cc1ccc(S(=O)(=O)N2CCCc3nc(-c4ccc(Br)cc4)ccc32)cc1	none (no result: Calb FLC, PHOSPHO1 block, IMP-1 inh-1, VIM-2 inhibitor)
C/C(Cl)=C\Cn1c(NCCCn2ccnc2)nc2c1c(=O)n(C)c(=O)n2C	VIM-2 inhibitor 31.1 | IMP-1 inh-2 inactive | VIM-2 FRET inh inactive | TEM-1 inh inactive | VIM-2 confirm 2 49.4
Brc1ccc(-c2ccc(CNCc3ccccn3)o2)cc1	VIM-2 inhibitor 38.8 (no result: PHOSPHO1 block) | IMP-1 inh-2 inactive | VIM-2 FRET inh inactive | TEM-1 inh inactive | VIM-2 confirm 2 50.5
Cc1cc(C)c2c(c1)c1nnc(SCCN3CCCCC3)nc1n2C	VIM-2 inhibitor 23 | IMP-1 inh-2 inactive | VIM-2 FRET inh inactive | TEM-1 inh inactive | VIM-2 confirm 2 33
O=S1(=O)CC(N2CCCC2)CN1Cc1cn(Cc2ccc(C(F)(F)F)cc2)nn1 (configuration not stated)	none (no result: Calb FLC, PHOSPHO1 block, IMP-1 inh-1, VIM-2 inhibitor)
CCN1CCN(c2nn3c(=O)c4ccccc4nc3c3ccccc23)CC1	VIM-2 inhibitor 18 | IMP-1 inh-2 inactive | VIM-2 FRET inh inactive | TEM-1 inh inactive | VIM-2 confirm 2 30
CC(C)OCCCn1c(=N)c(S(=O)(=O)c2ccccc2)cc2c(=O)n3ccccc3nc21	none
O=C(COc1ccc2c(c1)oc(=O)c1ccccc12)NCCN1CCOCC1	VIM-2 inhibitor 19.3 | IMP-1 inh-2 inactive | VIM-2 FRET inh inactive | TEM-1 inh inactive | VIM-2 confirm 2 27.1
COC(=O)c1c(NC(=O)c2cccc(N3C(=O)CCC3=O)c2)sc2c1CCN(C(C)=O)C2	VIM-2 inhibitor 24.0 | IMP-1 inh-2 inactive | VIM-2 FRET inh inactive | TEM-1 inh inactive | VIM-2 confirm 2 39.4
C[C@@H]1CN([C@@H](C)CO)C(=O)CCCn2cc(nn2)CO[C@H]1CN(C)C(=O)Nc1ccc(-c2cccs2)cc1	none (no result: Calb FLC, PHOSPHO1 block, IMP-1 inh-1, VIM-2 inhibitor)
CN1CCN(c2ccc(NC(=O)COc3ccccc3[N+](=O)[O-])cc2)CC1	VIM-2 inhibitor 44.6 | IMP-1 inh-2 inactive | VIM-2 FRET inh inactive | TEM-1 inh inactive | VIM-2 confirm 2 65.6
CN1CCN(c2ccc(C(=O)c3ccc(F)cc3)cc2)CC1	VIM-2 inhibitor 24 | IMP-1 inh-2 inactive | VIM-2 FRET inh inactive | TEM-1 inh inactive | VIM-2 confirm 2 40
Cc1cc(C)c2cc(C(=O)N3CCC(N4CCCCC4)CC3)[nH]c2c1	none
CN1CCCCC1(C)C(=O)NCc1cc(Cl)ccc1F (configuration not stated)	none (no result: Calb FLC, PHOSPHO1 block, IMP-1 inh-1, VIM-2 inhibitor)
CCCN1CCN(CCCNC(=O)c2cc3c(=O)n(C)c4ccccc4c3n2C)CC1	VIM-2 inhibitor 15.7 | IMP-1 inh-2 inactive | VIM-2 FRET inh inactive | TEM-1 inh inactive | VIM-2 confirm 2 30.4
